In brackets after ≈: the same amount, converted by molar mass. Activity calls are given as the source filed them. No cut-off for these calls is given here. Where a SMILES comes first, the peptide text is derived from it. Bridges are numbered along the chain shown (N, C = ends). [ ]: non-standard residue; d: D form. The star is where a group is joined. Octatrienoyl(2E,4E,6E) = C/C=C/C=C/C=C/C(=O)*; Hexadienoyl(2E,4E) = C/C=C/C=C/C(=O)*; Pro(4R-Me) = C[C@H]1CN[C@H](C(=O)O)C1; NMeA = CN[C@@H](C)C(=O)O; X1 = CCC/C=C/C=C/C(=O)*
Columns and labels:
[1] = tested on: Staphylococcus aureus; test: Antibacterial activity against Staphylococcus aureus ATCC 29213 incubated for 16 to 18 hrs by broth microdilution method; type: functional
How it was run: (§1)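 Colonies pre-grown 16−18 h at 37 °C in moist 5% CO₂ (Staph. aureus on LB agar; the others on GC agar with 1% IsoVitaleX), then diluted in BHI + 1% IsoVitaleX. Inoculum set by OD (600 nm Staph. aureus and S. pneumoniae; 550 nm N. meningitidis) to give ∼5 × 10⁵ cfu/mL per well. Twofold dilutions run 128–0.0625 μg/mL final. DMSO-only and medium blanks were included, with three independent plates, incubated 16−18 h at 37 °C in 5% CO₂.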

[2] = tested on: Streptococcus pneumoniae; test: Antibacterial activity against Streptococcus pneumoniae ATCC 49619 incubated for 16 to 18 hrs by broth microdilution method; type: functional; how it was run: as §1
[3] = tested on: Neisseria meningitidis; test: Antibacterial activity against Neisseria meningitidis H44/76 incubated for 16 to 18 hrs by broth microdilution method; type: functional; how it was run: as §1
[4] = biological target: ATP-dependent Clp protease proteolytic subunit (Escherichia coli (strain K12)) (UniProt P0A6G7); test: Activation of Escherichia coli ClpP assessed as degradation of casein-FITC substrate at 5 uM fluorescence-based biochemical assay
[5] = biological target: ATP-dependent Clp protease proteolytic subunit (Escherichia coli (strain K12), UniProt P0A6G7); test: Activation of Escherichia coli ClpP by ITC method
ATP-dependent Clp protease proteolytic subunit, sequence (P0A6G7 whole entry): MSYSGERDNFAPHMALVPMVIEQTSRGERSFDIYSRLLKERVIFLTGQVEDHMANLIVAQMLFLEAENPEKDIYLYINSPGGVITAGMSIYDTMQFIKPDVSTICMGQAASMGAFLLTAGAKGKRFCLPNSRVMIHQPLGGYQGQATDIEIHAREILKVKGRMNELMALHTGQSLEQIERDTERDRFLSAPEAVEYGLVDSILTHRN

ATP-dependent Clp protease proteolytic subunit (Escherichia coli (strain K12)), sequence (P0A6G7 whole entry): as above

Structure (SMILES) | MIC [1] [µg/mL] | MIC [2] [µg/mL] | MIC [3] [µg/mL] | Activity [4] | Kd [5] [nM]
CCC/C=C/C=C/C(=O)N[C@@H](Cc1ccccc1)C(=O)N[C@H]1COC(=O)[C@@H]2C[C@@H](C)CN2C(=O)[C@H](C)NC(=O)[C@H](C)N(C)C(=O)[C@@H]2CCCN2C1=O (X1-FSP[NMeA]A[Pro(4R-Me)]; ester 2-C) | 0.5 (≈ 0.694 µM) | < 0.0625 | < 0.0625 | Active | –
C[C@@H]1C[C@H]2C(=O)OC[C@H](NC(=O)[C@H](Cc3ccccc3)NC(=O)/C=C/C=C/CO)C(=O)N3CCC[C@H]3C(=O)N(C)[C@@H](C)C(=O)N[C@@H](C)C(=O)N2C1 (stereo in doubt) | 128 (≈ 181 µM) | 0.25 (≈ 0.353 µM) | 64 (≈ 90.3 µM) | inactive | –
C/C=C/C=C/C(=O)N[C@@H](Cc1ccccc1)C(=O)N[C@H]1COC(=O)[C@@H]2C[C@@H](C)CN2C(=O)[C@H](C)NC(=O)[C@H](C)N(C)C(=O)[C@@H]2CCCN2C1=O ({Hexadienoyl(2E,4E)}-FSP[NMeA]A[Pro(4R-Me)]; ester 2-C) | 4 (≈ 5.77 µM) | 0.125 (≈ 0.18 µM) | 2 (≈ 2.89 µM) | inactive | –
NC[C@@H]1O[C@@H](O[C@H]2[C@H](O)[C@@H](O[C@H]3O[C@H](CO)[C@@H](O)[C@H](N)[C@H]3O)[C@H](N)C[C@@H]2N)[C@@H](O)[C@H](O)[C@H]1O [KANAMYCIN A] | – | – | 64 (≈ 132 µM) | – | –
CN[C@H](CC(C)C)C(=O)N[C@H]1C(=O)N[C@@H](CC(N)=O)C(=O)N[C@H]2C(=O)N[C@H]3C(=O)N[C@H](C(=O)N[C@H](C(=O)O)c4cc(O)cc(O)c4-c4cc3ccc4O)[C@H](O)c3ccc(c(Cl)c3)Oc3cc2cc(c3O[C@@H]2O[C@H](CO)[C@@H](O)[C@H](O)[C@H]2O[C@H]2C[C@](C)(N)[C@H](O)[C@H](C)O2)Oc2ccc(cc2Cl)[C@H]1O [VANCOMYCIN] | – | 2 (≈ 1.38 µM) | – | – | –

The remaining lines, values ahead:

MIC [1] [µg/mL] | MIC [2] [µg/mL] | MIC [3] [µg/mL] | Activity [4] | Kd [5] [nM] | Structure (SMILES)
16 (≈ 23.6 µM) | 0.25 (≈ 0.368 µM) | 4 (≈ 5.89 µM) | inactive | – | C/C=C/C=C/C(=O)N[C@@H](Cc1ccccc1)C(=O)N[C@H]1COC(=O)[C@@H]2CCCN2C(=O)[C@H](C)NC(=O)[C@H](C)N(C)C(=O)[C@@H]2CCCN2C1=O ({Hexadienoyl(2E,4E)}-FSP[NMeA]AP; ester 2-C)
16 (≈ 22.7 µM) | 0.5 (≈ 0.709 µM) | 0.5 (≈ 0.709 µM) | Active | 700 | C/C=C/C=C/C=C/C(=O)N[C@@H](Cc1ccccc1)C(=O)N[C@H]1COC(=O)[C@@H]2CCCN2C(=O)[C@H](C)NC(=O)[C@H](C)N(C)C(=O)[C@@H]2CCCN2C1=O ({Octatrienoyl(2E,4E,6E)}-FSP[NMeA]AP; ester 2-C)
4 (≈ 5.56 µM) | < 0.0625 | 0.125 (≈ 0.174 µM) | Active | 300 | C/C=C/C=C/C=C/C(=O)N[C@@H](Cc1ccccc1)C(=O)N[C@H]1COC(=O)[C@@H]2C[C@@H](C)CN2C(=O)[C@H](C)NC(=O)[C@H](C)N(C)C(=O)[C@@H]2CCCN2C1=O ({Octatrienoyl(2E,4E,6E)}-FSP[NMeA]A[Pro(4R-Me)]; ester 2-C)

From ChEMBL document CHEMBL3352552, “Total synthesis and antibacterial testing of the A54556 cyclic acyldepsipeptides isolated from Streptomyces hawaiiensis” (J Nat Prod, 2014)
